Test results published in ChEMBL document CHEMBL1152276, “Substituted 2-imino-5-arylidenethiazolidin-4-one inhibitors of bacterial type III secretion” (J Med Chem, 2008).
The source made the active and inactive calls. No cut-off for these calls is given here.

Tested on: Salmonella enterica subsp. enterica serovar Typhimurium
Experiment: Inhibition of Salmonella enterica serovar Typhimurium type 3 secretion system-mediated SipA protein secretion at 1 uM by Western blotting
Conditions: not given

Row | Compound | Activity
1 | COc1cc(/C=C2\S/C(=N\c3ccccc3)N(CCCC(=O)OC(C)(C)C)C2=O)cc(OC)c1O | Active
2 | COc1cc(/C=C2\S/C(=N\c3ccccc3)N(CC(=O)O)C2=O)cc(OC)c1O | Active

Tested on: Salmonella typhimurium
Experiment: Growth inhibition of Salmonella enterica serovar Typhimurium ATCC 14028 up to 1 mM
Assay type: functional, organism-based
Conditions: Salmonella enterica subsp. enterica serovar Typhimurium
Outline: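 Aliquots (30 μL) of a 2 mL overnight culture were dosed with 0.1, 1.0, 2.0, 3.0, 6.0 or 15.0 μL of compound in DMSO. DMSO alone in LB served as the control.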

Row | Compound | Activity
3 | COc1cc(/C=C2\S/C(=N\c3ccccc3)N(c3ccccc3)C2=O)cc(OC)c1O | inactive
4 | COc1cc(/C=C2\S/C(=N\c3ccccc3)N([C@@H](CCCN)C(=O)N[C@@H](Cc3ccc(-c4ccccc4)cc3)C(N)=O)C2=O)cc(OC)c1O | inactive
5 | COc1cc(/C=C2\S/C(=N\c3ccccc3)N(c3ccc(CNC(=O)OC(C)(C)C)cc3)C2=O)cc(OC)c1O | inactive
6 | COc1cc(/C=C2\S/C(=N\c3ccccc3)N([C@@H](Cc3ccc(-c4ccccc4)cc3)C(=O)N[C@@H](CCCNC(=N)N)C(N)=O)C2=O)cc(OC)c1O | inactive
7 | COc1cc(/C=C2\S/C(=N\c3ccccc3)N(c3ccc(CN)cc3)C2=O)cc(OC)c1O | inactive

Tested on: not listed separately
Experiment: Inhibition of Salmonella enterica serovar Typhimurium type 3 secretion system-mediated SipA protein secretion by Western blotting
Parameters: species or system Salmonella enterica subsp. enterica serovar Typhimurium
Conditions: not given
Outline: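 Bacteria were grown 18 h in LB broth and pelleted, and culture supernates were 0.2 μm-filtered. Proteins were precipitated with 10% TCA on ice for 30 min, centrifuged, acetone-washed and resolved by SDS-PAGE. Western blots were probed with polyclonal anti-SipA. IC50 was calculated from percent inhibition of secreted SipA using at least 3 inhibitor concentrations.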

Row | Compound | IC50 [µM]
8 | COc1cc(/C=C2\S/C(=N\c3ccccc3)N(c3ccccc3)C2=O)cc(OC)c1O | 83
9 | COc1cc(/C=C2\S/C(=N\c3ccc(CN)cc3)N(c3ccccc3)C2=O)cc(OC)c1O | 101
10 | COc1cc(/C=C2\S/C(=N\c3ccccc3)N(C(C)C(=O)N[C@@H](Cc3c[nH]c4ccccc34)C(N)=O)C2=O)cc(OC)c1O (stereo in doubt; 44a) | 30
11 | COc1cc(/C=C2\S/C(=N\c3ccccc3)N(C(CCCNC(=N)N)C(=O)N[C@@H](C)C(N)=O)C2=O)cc(OC)c1O (stereo partly specified) | 41
12 | COc1cc(/C=C2\S/C(=N\c3ccccc3)N([C@H](Cc3ccc(-c4ccccc4)cc3)C(=O)N[C@@H](CCCNC(=N)N)C(N)=O)C2=O)cc(OC)c1O | 8
13 | COc1cc(/C=C2\S/C(=N\c3ccccc3)N(CCCCCCN)C2=O)cc(OC)c1O | 54
14 | COc1cc(/C=C2\S/C(=N\c3ccccc3)N([C@@H](C)C(=O)N[C@@H](C)C(N)=O)C2=O)cc(OC)c1O | 62
15 | O=C1/C(=C/c2ccncc2)S/C(=N\c2ccccc2)N1c1ccccc1 | 376
16 | COc1cc(/C=C2\S/C(=N\c3ccccc3)N(C(CCCN)C(=O)N[C@H](CC3CNc4ccccc43)C(N)=O)C2=O)cc(OC)c1O (mixture of isomers) | 52
17 | COc1cc(/C=C2\S/C(=N\c3ccccc3)N(C(CCCNC(=N)N)C(=O)N3CSC[C@H]3C(N)=O)C2=O)cc(OC)c1O (stereo partly specified) | 65
18 | COc1cc(/C=C2\S/C(=N\c3ccccc3)N([C@@H](CCCN)C(=O)N[C@@H](C)C(N)=O)C2=O)cc(OC)c1O | 32
19 | COc1cc(/C=C2\S/C(=N\c3ccccc3)N([C@@H](CCC(=O)O)C(=O)N[C@@H](Cc3ccc(-c4ccccc4)cc3)C(N)=O)C2=O)cc(OC)c1O | 50
20 | COc1ccc(/N=C2\S/C(=C\c3ccncc3)C(=O)N2c2ccccc2)cc1 | 137
21 | COc1cc(/C=C2\S/C(=N\c3ccccc3)N([C@@H](CCCN)C(=O)N[C@@H](Cc3ccc(-c4ccccc4)cc3)C(N)=O)C2=O)cc(OC)c1O | 13
22 | COc1cc(/C=C2\S/C(=N\c3ccccc3)N(CCCC(=O)OC(C)(C)C)C2=O)cc(OC)c1O | 4
23 | COc1cc(/C=C2\S/C(=N\c3ccccc3)N(C(C)C(=O)N[C@@H](Cc3c[nH]c4ccccc34)C(N)=O)C2=O)cc(OC)c1O (stereo in doubt; 44b) | 29
24 | COc1cc(/C=C2\S/C(=N\c3ccccc3)N(C(Cc3ccc(-c4ccccc4)cc3)C(=O)N[C@@H](CCCN)C(N)=O)C2=O)cc(OC)c1O (single isomer, unassigned) | 55
25 | COc1cc(/C=C2\S/C(=N\c3ccccc3)N([C@@H](C)C(=O)N[C@@H](CCCN)C(N)=O)C2=O)cc(OC)c1O | 16
26 | COc1cc(/C=C2\S/C(=N\c3ccccc3)N([C@H](C)C(=O)N[C@@H](CCCN)C(N)=O)C2=O)cc(OC)c1O | 9
27 | COc1cc(/C=C2\S/C(=N\c3ccccc3)N(C(C(=O)N[C@@H](Cc3ccc(O)cc3)C(N)=O)C(C)C)C2=O)cc(OC)c1O (stereo partly specified) | 52

Row | Compound | IC50 [µM]
28 | COc1cc(/C=C2\S/C(=N\c3ccccc3)N(C(CCCNC(=N)N)C(=O)N3Cc4ccccc4C[C@H]3C(N)=O)C2=O)cc(OC)c1O (stereo partly specified) | 115
29 | O=C1/C(=C/C2CCCCC2)S/C(=N\c2ccccc2)N1c1ccccc1 | 225
30 | COc1cc(/C=C2\S/C(=N\c3ccccc3)N(CC(=O)O)C2=O)cc(OC)c1O | 36
31 | COc1cc(/C=C2\S/C(=N\c3ccccc3)N([C@@H](C)C(=O)N[C@@H](Cc3ccc(O)cc3)C(N)=O)C2=O)cc(OC)c1O | 112
32 | CSc1ccc(/C=C2\S/C(=N\c3ccccc3)N(c3ccccc3)C2=O)cc1 | 26
33 | CC(C)(C)/C=C1\S/C(=N\c2ccccc2)N(c2ccccc2)C1=O | 244
34 | COc1ccc(N2C(=O)/C(=C/c3cc(OC)c(O)c(OC)c3)S/C2=N\c2ccccc2)cc1 | 51
35 | COc1cc(/C=C2\S/C(=N\c3ccccc3)N(c3ccc(CNC(=O)OC(C)(C)C)cc3)C2=O)cc(OC)c1O | 45
36 | COc1cc(/C=C2\S/C(=N\c3ccccc3)N([C@@H](CCCNC(=N)N)C(=O)N[C@@H](Cc3ccc(-c4ccccc4)cc3)C(N)=O)C2=O)cc(OC)c1O | 50
37 | O=C1/C(=C/c2ccc(Cl)cc2)S/C(=N\c2ccccc2)N1c1ccccc1 | 322
38 | COc1cc(/C=C2\S/C(=N\c3ccccc3)N([C@H](C)C(=O)N[C@@H](CCCNC(=N)N)C(N)=O)C2=O)cc(OC)c1O | 38
39 | COc1cc(/C=C2\S/C(=N\c3ccccc3)N(CCCC(=O)O)C2=O)cc(OC)c1O | 66
40 | COc1ccc(N2C(=O)/C(=C/C3CCCCC3)S/C2=N\c2ccccc2)cc1 | 278
41 | COc1ccc(N2C(=O)/C(=C/C(C)(C)C)S/C2=N\c2ccccc2)cc1 | 160
42 | COc1cc(/C=C2\S/C(=N\c3ccccc3)N([C@@H](Cc3ccc(-c4ccccc4)cc3)C(=O)N[C@@H](CCCNC(=N)N)C(N)=O)C2=O)cc(OC)c1O | 3
43 | COc1cc(/C=C2\S/C(=N\c3ccccc3)N([C@@H](C)C(=O)N[C@@H](CCCNC(=N)N)C(N)=O)C2=O)cc(OC)c1O | 77
44 | COc1ccc(/C=C2\S/C(=N\c3ccccc3)N(c3ccccc3)C2=O)cc1OC | 278
45 | COc1cc(/C=C2\S/C(=N\c3ccccc3)N(c3ccc(CN)cc3)C2=O)cc(OC)c1O | 52
46 | COc1cc(/C=C2\S/C(=N\c3ccccc3)N(C(CCCN)C(=O)N[C@@H](CC3CNc4ccccc43)C(N)=O)C2=O)cc(OC)c1O (mixture of isomers) | 56
